Assay [1] in a line: Inhibition of Staphylococcus aureus MurF using D-Ala-D-Ala/UMtri-L-Lys as substrate after 15 mins by Malachite green method. The procedure, abridged:
(§1)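 S. aureus MurF, purified, assayed in 50 mM Hepes pH 8.0 with 20 mM MgCl2 and 0.005% Triton X-114, with D-Ala-D-Ala, UMtri-L-Lys and ATP. Compound was in DMSO (5% v/v final). After 15 min at 37 °C, Biomol reagent was added and A650 was read 5 min later. Duplicates were run. Residual activity was relative to 5% DMSO controls. IC50 was read as 50% residual activity across seven concentrations.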

The nature of assay [2]: Inhibition of Escherichia coli MurF using D-Ala-D-Ala/UMtri-mDAP as substrate after 15 mins by Malachite green method. Put shortly:
(§2)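 Purified E. coli MurF in 50 mM Hepes pH 8.0, 50 mM MgCl2, 0.005% Triton X-114, with D-Ala-D-Ala, UMtri-mDAP and ATP. Compound was added in DMSO (final 5% v/v). Mixtures were incubated 15 min at 37 °C, quenched with Biomol reagent, and absorbance was read at 650 nm after 5 min. Runs were in duplicate. Residual activity was taken versus DMSO-only controls. IC50 came from residual activity at seven concentrations.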

Assay [3] has as its system Streptococcus pneumoniae. The assay is described as follows: Antimicrobial activity against Streptococcus pneumoniae R6 by broth microdilution method. In kind it is functional. Put shortly:
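MIC by CLSI broth microdilution in Mueller-Hinton broth supplemented with 5% (v/v) lysed horse blood.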
(Broth dilution looks for growth in wells or tubes with falling amounts of substance.)

The test system of assay [4] is Staphylococcus aureus. As to the kind of experiment: Antimicrobial activity against Staphylococcus aureus SH1000 by broth microdilution method. In kind it is functional, organism-based. The procedure, abridged:
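MIC by broth microdilution in Mueller-Hinton broth following CLSI guidelines.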

Assay [5] has as its system Escherichia coli. As to the kind of experiment: Antimicrobial activity against Escherichia coli AB734 by broth microdilution method. In kind it is functional, organism-based. Put shortly:
(§3)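 Broth microdilution MIC per CLSI guidelines in Mueller-Hinton broth. E. coli 1411 and AB734 were also tested with added polymyxin B nonapeptide to permeabilise the outer membrane.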

The test system of assay [6] is Escherichia coli. The assay is described as follows: Antimicrobial activity against Escherichia coli 1411 by broth microdilution method. The assay is classed as functional, organism-based. Put shortly: as §3
Assay [7] in a line: Inhibition of Streptococcus pneumoniae MurF using D-Ala-D-Ala/UMtri-L-Lys as substrate after 15 mins by Malachite green method. Put shortly:
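Purified S. pneumoniae MurF in 50 mM Hepes pH 8.0, 50 mM MgCl2, 0.005% Triton X-114, with D-Ala-D-Ala, UMtri-L-Lys and ATP. Compound was added in DMSO (5% v/v final). Reactions ran 15 min at 37 °C, were stopped with Biomol malachite green reagent, and A650 was measured after 5 min. Runs were in duplicate. Residual activity was versus DMSO controls. IC50 was from seven concentrations.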

For assay [8], the system named is Staphylococcus aureus. As to the kind of experiment: Inhibition of Staphylococcus aureus MurF using D-Ala-D-Ala/UMtri-L-Lys as substrate assessed as residual activity at 100 uM after 15 mins by Malachite green method. Put shortly:
as §1

Assay [9] relates to Escherichia coli. The assay is described as follows: Inhibition of Escherichia coli MurF using D-Ala-D-Ala/UMtri-mDAP as substrate assessed as residual activity at 100 uM after 15 mins by Malachite green method. The procedure, abridged: as §2

Values after ≈ are worked out from the molar mass of the structure shown. Active and inactive are the calls of the source. The rule behind the calls is not given here.

One may read the IC50 as the point on the concentration scale where inhibition reaches its midpoint. Higher therefore signals weaker potency in that assay. The MIC is the lowest concentration found to suppress growth. Lower therefore signals a more susceptible organism.

Turning to `N#Cc1c(NC(=O)c2cc(S(=O)(=O)N3CCOCC3)c(Cl)cc2Cl)sc2c1CCN(Cc1ccc(-c3nnn[nH]3)cc1)C2`, the IC50 in assay [1] came to 120 µM; in assay [2], 55 µM; in [7] it was 0.3 µM. Besides, the MIC in [3] was above 128 µg/mL. The result in [4], in assay [5] and in [6] was inactive.

Consider `N#Cc1c(NC(=O)c2cc(S(=O)(=O)N3CCOCC3)c(Cl)cc2Cl)sc2c1CCN(Cc1cc(O)ccc1O)C2`, for which, in assay [3], the minimal inhibitory concentration (MIC) was 32 µg/mL (≈ 51.3 µM). Further, the outcome in assay [4], in [5] and in assay [6] was inactive. Also, the results for the Activity in assay [8] and in [9] were 79% and 81%, respectively. Moreover, the half-maximal inhibitory concentration (IC50) in [7] came to 2.75 µM.

Take `Cl.N#Cc1c(NC(=O)c2cc(S(=O)(=O)N3CCOCC3)c(Cl)cc2Cl)sc2c1CCNC2`: the MIC in [3] was determined as 128 µg/mL. The result in assay [4], in assay [5] and in assay [6] was inactive. The Activity in assay [8] stood at 81%; in assay [9], 94%. This compound displayed an IC50 in assay [7] of 47 µM.

In turn, `CC1CCCCN1S(=O)(=O)c1cc(C(=O)Nc2sc3c(c2C#N)CCCC3)c(Cl)cc1Cl` (configuration not stated) displayed an MIC in assay [3] above 128 µg/mL. The outcome in [4], in assay [5] and in assay [6] was inactive. Besides, the Activity in assay [8] amounted to 103%; in assay [9], 107%. Further, in assay [7], the midpoint of inhibition, the IC50, lay at 3.75 µM.

Turning to `COc1ccc(CN2CCc3c(sc(NC(=O)c4cc(S(=O)(=O)N5CCOCC5)c(Cl)cc4Cl)c3C#N)C2)cc1O`, the concentration for half-maximal inhibition (IC50) in [1] came out at 115 µM; in assay [2], 77 µM; in assay [7], 0.6 µM. The compound also displayed a minimal inhibitory concentration (MIC) in [3] above 128 µg/mL. The result in assay [4], in assay [5] and in assay [6] was inactive.

On to `N#Cc1c(NC(=O)c2cc(S(=O)(=O)N3CCOCC3)c(Cl)cc2Cl)sc2c1CCN(CC1CCCCC1)C2`, for which the minimal inhibitory concentration (MIC) in assay [3] was above 128 µg/mL. Moreover, the outcome in assay [4], in assay [5] and in assay [6] was inactive. Further, the Activity in assay [8] was determined as 64%; in assay [9] it was 63%. The compound also yielded an IC50 in assay [7] of 0.46 µM.

As for `N#Cc1c(NC(=O)c2cc(S(=O)(=O)N3CCOCC3)c(Cl)cc2Cl)sc2c1CCN(Cc1ccc(O)cc1)C2`, the minimal inhibitory concentration (MIC) in [3] is above 128 µg/mL. Further, the outcome in [4], in assay [5] and in assay [6] was inactive. Also, the Activity in assay [8] amounted to 84%; in assay [9], 68%. Also, the half-maximal inhibitory concentration (IC50) in assay [7] was 0.18 µM.

The compound `N#Cc1c(NC(=O)c2cc(S(=O)(=O)N3CCOCC3)c(Cl)cc2Cl)sc2c1CCN(C(=O)c1ccccc1)C2` showed an MIC in assay [3] above 128 µg/mL. Besides, the result in assay [4], in [5] and in assay [6] was inactive. Also, the Activity in assay [8] was 107%; in assay [9], 93%. Moreover, the IC50 in assay [7] is 27 µM.

On to `CC(C)(C)OC(=O)N1CCC(CCN2CCc3c(sc(NC(=O)c4cc(S(=O)(=O)N5CCOCC5)c(Cl)cc4Cl)c3C#N)C2)CC1`, for which the result in assay [4], in [5] and in assay [6] was inactive.

Take `N#Cc1c(NC(=O)c2cc(S(=O)(=O)N3CCC(O)CC3)c(Cl)cc2Cl)sc2c1CCCC2`: in assay [3], it took 64 µg/mL (≈ 124 µM) to inhibit growth (MIC). Besides, the result in assay [4], in assay [5] and in assay [6] was inactive. The Activity in assay [8] stood at 101%; in assay [9], 104%. For the same compound, inhibition in assay [7] was half-maximal at 10.5 µM (IC50).

With `N#Cc1c(NC(=O)c2cc(S(=O)(=O)N3CCCC(C(=O)O)C3)c(Cl)cc2Cl)sc2c1CCCC2` (configuration not stated), the MIC in [3] is above 128 µg/mL. The result in assay [4], in [5] and in [6] was inactive. Besides, the figures for the Activity in [8] and in assay [9] were 102% and 100%, respectively. Further, the IC50 in assay [7] amounted to 50 µM.

For `COc1cc(CN2CCc3c(sc(NC(=O)c4cc(S(=O)(=O)N5CCOCC5)c(Cl)cc4Cl)c3C#N)C2)ccc1O`, the IC50 in assay [2] turned out to be 98 µM; in assay [7], 4.15 µM. Also, the minimal inhibitory concentration (MIC) in assay [3] is above 128 µg/mL. In addition, the result in [4], in assay [5] and in assay [6] was inactive. In addition, the Activity in assay [8] worked out at 64%.

Consider `CCOC(=O)C1CCCN(S(=O)(=O)c2cc(C(=O)Nc3sc4c(c3C#N)CCCC4)c(Cl)cc2Cl)C1` (configuration not stated), for which the outcome in [4], in [5] and in [6] was inactive. The Activity in assay [8] stood at 93%; in assay [9] it was 94%. In assay [7], this compound gave a half-inhibitory concentration (IC50) of 131 µM.

In turn, `N#Cc1c(NC(=O)c2cc(S(=O)(=O)N3CCOCC3)c(Cl)cc2Cl)sc2c1CCN(CCC1CCNCC1)C2.O=C(O)C(F)(F)F` returned a minimum inhibitory concentration (MIC) in [3] above 128 µg/mL. For the same compound, the result in [4], in assay [5] and in [6] was inactive. Moreover, the figures for the Activity in assay [8] and in assay [9] were 84% and 93%, respectively. In [7], this compound gave a concentration for half-maximal inhibition (IC50) of 0.6 µM.

In assay [3], `N#Cc1c(NC(=O)c2cc(S(=O)(=O)N3CCOCC3)c(Cl)cc2Cl)sc2c1CCN(Cc1ccc(O)c(O)c1)C2` showed a minimal inhibitory concentration (MIC) above 128 µg/mL. Besides, the result in [4], in assay [5] and in [6] was inactive. For the same compound, the Activity in assay [8] turned out to be 64%; in assay [9], 78%. Moreover, the IC50 in [7] turned out to be 0.43 µM.

Regarding `N#Cc1ccc(CN2CCc3c(sc(NC(=O)c4cc(S(=O)(=O)N5CCOCC5)c(Cl)cc4Cl)c3C#N)C2)c(F)c1`, the values for the IC50 in assay [1] and in assay [7] were 92 µM and 1.92 µM, respectively. The compound further came in with an MIC in [3] above 128 µg/mL. In addition, the outcome in assay [4], in [5] and in assay [6] was inactive. For the same compound, the Activity in assay [9] amounted to 58%.

In assay [3], `COc1ccc(C2CCc3c(sc(NC(=O)c4cc(S(=O)(=O)N5CCOCC5)c(Cl)cc4Cl)c3C#N)C2)cc1` (configuration not stated) gave a minimal inhibitory concentration (MIC) above 128 µg/mL. Further, the result in assay [4], in assay [5] and in assay [6] was inactive. Also, the figures for the Activity in assay [8] and in assay [9] were 85% and 90%, respectively. For the same compound, the half-inhibitory concentration (IC50) in assay [7] amounted to 0.17 µM.

`N#Cc1c(NC(=O)c2cc(S(=O)(=O)N3CCC(=O)CC3)c(Cl)cc2Cl)sc2c1CCCC2` registered an MIC in [3] above 128 µg/mL. The result in assay [4], in assay [5] and in [6] was inactive. Besides, the Activity was determined as 103% in assay [8] and 102% in assay [9]. Besides, half-maximal inhibition in [7] (IC50) was put at 3.37 µM.

In turn, `CC(=O)Oc1ccc(C2CCc3c(sc(NC(=O)c4cc(S(=O)(=O)N5CCOCC5)c(Cl)cc4Cl)c3C#N)C2)cc1` (configuration not stated) came in with an MIC in assay [3] above 128 µg/mL. The result in assay [4], in [5] and in [6] was inactive. The Activity in assay [8] was 103%; in assay [9] it was 91%. For the same compound, the 50% inhibitory concentration (IC50) in assay [7] came to 0.12 µM.

As for `CC(C)(C)OC(=O)N1CCc2c(sc(NC(=O)c3cc(S(=O)(=O)N4CCOCC4)c(Cl)cc3Cl)c2C#N)C1`, 128 µg/mL (≈ 213 µM) was the least that counted as inhibitory in assay [3] (MIC). In addition, the result in assay [4], in assay [5] and in assay [6] was inactive. The Activity is 78% in [8] and 88% in assay [9]. Further, in assay [7], the half-maximal inhibitory concentration (IC50) worked out at 19 µM.

With `N#Cc1c(NC(=O)c2cc(S(=O)(=O)N3CCC(C(=O)O)CC3)c(Cl)cc2Cl)sc2c1CCCC2`, in [3], the minimum inhibitory concentration (MIC) was found to be 64 µg/mL (≈ 118 µM). The outcome in assay [4], in [5] and in assay [6] was inactive. The figures for the Activity in assay [8] and in assay [9] were 96% and 102%, respectively. For the same compound, the IC50 in assay [7] is 17.9 µM.
